Experimental data: ChEMBL document CHEMBL1671794, “Synthesis and SAR studies on azetidine-containing dipeptides as HCMV inhibitors” (Bioorg Med Chem, 2011)
The source made the active and inactive calls. The calls are words filed in the database; no cut-off is given here.

Columns and labels:
[1] = Cytotoxicity against HELF cells assessed as after 3 days by Coulter counting analysis; format: cell-based; details: human; for MCC at 72 h / CC50 at 72 h: HELF cells; for CC50: helf, 72 h
Procedure, shortened: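 HEL cells were seeded at 5 × 10^3 cells/well and allowed to grow for 24 h before compound dilutions were added. After 3 days at 37 °C, cells were counted with a Coulter Counter.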

Human betaherpesvirus 5 = test: Antiviral activity against human cytomegalovirus infected in HELF assessed as decrease in plaque formation after 7 days by microscopy; format: functional, organism-based; details: Human betaherpesvirus 5, HELF, 168 h
Procedure, shortened: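 Confluent HEL fibroblasts were infected with HCMV Davis strain at 100 PFU per well. After 2 h, residual virus was removed and compound-containing medium was added in duplicate. Cells were incubated for 7 days at 37 °C, then ethanol-fixed and Giemsa-stained, and cytopathogenicity was scored microscopically.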

Human alphaherpesvirus 3 [2] = test: Antiviral activity against Thymidine kinase-positive Varicella-zoster virus Oka infected in HELF assessed as virus-induced cytopathogenicity after 5 days by microscopy; format: functional; details: Human alphaherpesvirus 3, strain Oka vaccine, 120 h
Human alphaherpesvirus 3 [3] = test: Antiviral activity against Thymidine kinase-deficient Varicella-zoster virus 07-1 infected in HELF assessed as virus-induced cytopathogenicity after 5 days by microscopy; format: functional, organism-based; details: Human alphaherpesvirus 3, 07-1, HELF, 120 h
Influenza A virus [4] = test: Antiviral activity against Influenza A virus infected in MDCK assessed as virus-induced cytopathogenicity at 20 to 100 uM after 4 days by microscopy; format: functional, organism-based
Procedure, shortened: (§1)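 Near-confluent MDCK (influenza) or confluent HEL monolayers were inoculated with 100 CCID50 of virus. After 1-h adsorption, residual virus was removed, and cells were incubated with fivefold serial dilutions of compound. Cytopathicity was scored microscopically once untreated infected controls reached complete CPE. Minimal cytotoxic concentration was read as microscopically visible alteration of cell morphology.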

Influenza A virus [5] = test: Antiviral activity against Influenza A virus H3N2 infected in MDCK assessed as virus-induced cytopathogenicity at 20 to 100 uM after 4 days by microscopy; format: functional, organism-based; procedure, shortened: as §1
Human alphaherpesvirus 2 = test: Antiviral activity against Human herpesvirus 2 strain G infected in HELF assessed as virus-induced cytopathogenicity at 20 to 100 uM after 4 days by microscopy; format: functional, organism-based
Procedure, shortened: (§2)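 Confluent cell monolayers were inoculated with 100 CCID50 of virus. After 1 h of adsorption, residual virus was removed and cultures were incubated with fivefold serial compound dilutions. Cytopathicity was scored microscopically once it was complete in the untreated infected controls.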

[6] = test system: Mammalian orthoreovirus 1; test: Antiviral activity against reovirus-1 infected in african green monkey Vero cells assessed as virus-induced cytopathogenicity at 20 to 100 uM after 4 days by microscopy; format: functional, organism-based; procedure, shortened: as §2
Human respirovirus 3 = test: Antiviral activity against parainfluenza-3 infected in african green monkey Vero cells assessed as virus-induced cytopathogenicity at 20 to 100 uM after 4 days by microscopy; format: functional, organism-based; procedure, shortened: as §2
Feline coronavirus = test: Antiviral activity against Feline coronavirus infected in CrFK assessed as virus-induced cytopathogenicity at 20 to 100 uM after 4 days by microscopy; format: functional, organism-based; procedure, shortened: as §2
Coxsackievirus B4 = test: Antiviral activity against coxsackievirus B4 infected in african green monkey Vero cells assessed as virus-induced cytopathogenicity at 20 to 100 uM after 4 days by microscopy; format: functional, organism-based; procedure, shortened: as §2
[7] = test system: Vesicular stomatitis virus; test: Antiviral activity against Vesicular stomatitis virus infected in HELF assessed as virus-induced cytopathogenicity at 20 to 100 uM after 4 days by microscopy; format: functional, organism-based; procedure, shortened: as §1
Sindbis virus = test: Antiviral activity against Sindbis virus infected in african green monkey Vero cells assessed as virus-induced cytopathogenicity at 20 to 100 uM after 4 days by microscopy; format: functional, organism-based; procedure, shortened: as §2
Influenza A virus [8] = test: Antiviral activity against Influenza A virus H1N1 infected in MDCK assessed as virus-induced cytopathogenicity at 20 to 100 uM after 4 days by microscopy; format: functional, organism-based; procedure, shortened: as §1
Human alphaherpesvirus 1 = test: Antiviral activity against Human herpesvirus 1 strain KOS infected in HELF assessed as virus-induced cytopathogenicity at 20 to 100 uM after 4 days by microscopy; format: functional, organism-based; procedure, shortened: as §2

Structure (SMILES)	MCC at 72 h [1]	CC50 [1]	EC50 (Human betaherpesvirus 5)	other results
C[C@H](NC(=O)[C@H](Cc1ccccc1)NC(=O)OCc1ccccc1)C(N)=O	> 100 µM	> 100 µM	> 100 µM	
C[C@H](NC(=O)[C@]1(Cc2ccccc2)CCN1C(=O)OCc1ccc([N+](=O)[O-])cc1)C(N)=O	100 µM		> 20 µM	CC50 at 72 h [1]: > 100 µM; IC50 (Human alphaherpesvirus 3 [2]): > 100 µM; IC50 (Human alphaherpesvirus 3 [3]): 67 µM
NCCCC[C@H](NC(=O)C1(Cc2ccccc2)CCN1C(=O)OCc1ccccc1)C(N)=O (mixture of isomers)	> 100 µM	> 100 µM	> 100 µM	
C[C@H](NC(=O)[C@]1(Cc2ccccc2)CCN1C(=O)OCc1ccccc1)C(=O)N(C)C	> 100 µM	> 100 µM	> 100 µM	
CC(C)C[C@H](NC(=O)[C@@]1(Cc2ccccc2)CCN1C(=O)OCc1ccccc1)C(N)=O	> 100 µM	66 µM	45 µM	
NC(=O)[C@H](CCC(=O)O)NC(=O)C1(Cc2ccccc2)CCN1C(=O)OCc1ccccc1 (mixture of isomers)	> 100 µM	> 100 µM	> 100 µM	
C[C@H](NC(=O)[C@]1(Cc2ccccc2)CCN1S(=O)(=O)c1ccc2ccccc2c1)C(N)=O	> 100 µM	> 100 µM	> 100 µM	IC50 (Human alphaherpesvirus 3 [2]): > 100 µM; IC50 (Human alphaherpesvirus 3 [3]): 76.5 µM
C[C@H](NC(=O)[C@]1(Cc2ccccc2)CCN1C(=O)OCC1c2ccccc2-c2ccccc21)C(N)=O	20 µM	14 µM	> 4 µM	Activity (Influenza A virus [4]): inactive; Activity (Influenza A virus [5]): inactive; Activity (Human alphaherpesvirus 2): inactive; Activity [6]: inactive; Activity (Human respirovirus 3): inactive; Activity (Feline coronavirus): inactive; Activity (Coxsackievirus B4): inactive; Activity [7]: inactive; Activity (Sindbis virus): inactive; Activity (Influenza A virus [8]): inactive; Activity (Human alphaherpesvirus 1): inactive
C[C@H](NC(=O)[C@]1(Cc2ccccc2)CCN1C(=O)OCc1ccccc1)C(=O)NC1CCCCC1	> 100 µM	> 100 µM	> 100 µM	
C[C@@H](NC(=O)[C@]1(Cc2ccccc2)CCN1C(=O)OCc1ccccc1)C(N)=O	> 100 µM	36 µM	63 µM	
NC(=O)[C@H](Cc1ccccc1)NC(=O)[C@]1(Cc2ccccc2)CCN1C(=O)OCc1ccccc1	100 µM	33 µM	> 20 µM	
Nc1nc(O)c2ncn(COC(CO)CO)c2n1 [GANCICLOVIR]	≥ 1580 µM	580 µM	7 µM	
C[C@H](NC(=O)[C@@]1(Cc2ccccc2)CCN1C(=O)OCc1ccccc1)C(=O)NC(C)(C)C (mixture of isomers)	> 100 µM	> 100 µM	49 µM	IC50 (Human alphaherpesvirus 3 [2]): 63 µM; IC50 (Human alphaherpesvirus 3 [3]): 60 µM
C[C@H](NC(=O)[C@]1(Cc2ccccc2)CCN1C(=O)OCc1ccccc1)C(=O)NC(C)(C)C	> 100 µM		45 µM	IC50 (Human alphaherpesvirus 3 [3]): 62.5 µM
C[C@H](NC(=O)[C@]1(Cc2ccccc2)CCN1C(=O)OCc1ccccc1)C(=O)NCc1ccccc1	100 µM		> 20 µM	
C[C@H](NC(=O)[C@]1(Cc2ccccc2)CCN1C(=O)OCc1ccccc1Cl)C(N)=O	> 100 µM	> 100 µM	> 20 µM	
CC(C)[C@H](NC(=O)[C@]1(Cc2ccccc2)CCN1C(=O)OCc1ccccc1)C(N)=O	> 100 µM	100 µM		

Structure (SMILES)	MCC at 72 h [1]	CC50 [1]	EC50 (Human betaherpesvirus 5)	other results
C[C@H](NC(=O)[C@]1(Cc2ccccc2)CCN1C(=O)NCc1ccccc1)C(N)=O	> 100 µM	> 100 µM	> 100 µM	
C[C@H](NC(=O)[C@]1(Cc2ccccc2)CCN1C(=O)N[C@@H](C)c1ccccc1)C(N)=O	> 100 µM	> 100 µM	> 100 µM	
Nc1nc2c(ncn2COCCO)c(=O)[nH]1 [ACYCLOVIR]	> 1780 µM	> 1780 µM		
NC(=O)[C@H](Cc1ccccc1)NC(=O)[C@@]1(Cc2ccccc2)CCN1C(=O)OCc1ccccc1	100 µM	37 µM	> 20 µM	
C[C@H](NC(=O)[C@]1(Cc2ccccc2)CCN1C(=O)CCc1ccccc1)C(N)=O	100 µM		> 100 µM	CC50 at 72 h [1]: > 100 µM
C[C@H](NC(=O)[C@@]1(Cc2ccccc2)CCN1C(=O)OCc1ccccc1)C(=O)N(C)C	> 100 µM		> 100 µM	
CC(C)CNC(=O)[C@H](C)NC(=O)[C@@]1(Cc2ccccc2)CCN1C(=O)OCc1ccccc1	> 100 µM		> 100 µM	
C[C@H](NC(=O)[C@@]1(Cc2ccccc2)CCN1C(=O)OCc1ccccc1)C(=O)NCc1ccccc1 (racemic)	≥ 20 µM	42 µM	> 4 µM	
C[C@H](NC(=O)[C@]1(Cc2ccccc2)CCN1C(=O)Oc1cccc2ccccc12)C(N)=O	> 100 µM	> 100 µM	45 µM	IC50 (Human alphaherpesvirus 3 [2]): 47.7 µM; IC50 (Human alphaherpesvirus 3 [3]): 47.7 µM
C[C@H](NC(=O)[C@]1(Cc2ccccc2)CCN1C(=O)Oc1ccccc1)C(N)=O	> 100 µM	> 100 µM	> 20 µM	IC50 (Human alphaherpesvirus 3 [2]): 69 µM; IC50 (Human alphaherpesvirus 3 [3]): 858 µM
CC(C)CNC(=O)[C@H](C)NC(=O)[C@]1(Cc2ccccc2)CCN1C(=O)OCc1ccccc1	> 100 µM	> 100 µM	63 µM	IC50 (Human alphaherpesvirus 3 [2]): > 100 µM; IC50 (Human alphaherpesvirus 3 [3]): 64.8 µM
CC(C)[C@H](NC(=O)[C@@]1(Cc2ccccc2)CCN1C(=O)OCc1ccccc1)C(N)=O	> 100 µM	85 µM	> 100 µM	
C[C@H](NC(=O)[C@@]1(Cc2ccccc2)CCN1C(=O)OCc1ccccc1)C(=O)NC1CCCCC1	100 µM	46 µM	> 20 µM	
CC(C)C[C@H](NC(=O)[C@]1(Cc2ccccc2)CCN1C(=O)OCc1ccccc1)C(N)=O	100 µM	50 µM	> 20 µM	
C[C@H](NC(=O)[C@H](Cc1ccccc1)NC(=O)OCc1ccccc1)C(=O)NC(C)(C)C	> 100 µM	> 100 µM	> 100 µM	
C[C@H](NC(=O)[C@]1(Cc2ccccc2)CCN1C(=O)OCc1ccccc1)C(N)=O	> 50 µM	50 µM	32 µM	
C[C@@H](NC(=O)[C@@]1(Cc2ccccc2)CCN1C(=O)OCc1ccccc1)C(N)=O	> 100 µM	> 100 µM	> 100 µM	
